Bioassay records from PubChem.
OX1R antag-1: human HCRTR1 antagonism; O43613; CHO/OX1R cells, Fluo-8 calcium fluorescence, orexin A; inhibition, % at 5 µM; 330,000 compounds, 0.43% hits;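 active = inhibition above its plate's threshold, mean inhibition of all tested compounds on the plate plus 3 SD, cut at about 37% in these data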
V1R ag counter: V1a receptor agonism, counter-screen for OXTR agonists | activation, % at 3 µM | P37288 | CHO-V1R cells, Fluo-8 calcium fluorescence, agonist mode; 0% DMSO, 100% 3 nM vasopressin | 320,000 compounds, 0.25% hits;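 active = activation above the mean activation of all tested compounds plus 3 SD, per screening run, cut at about 20% in these data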;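 also: signal is peak over basal fluorescence ratio across a 100 second FLIPR read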
OX1R antag-2: antagonists of human orexin 1 receptor (OX1R) | O43613 | OX1R-expressing cells, FRET antagonist read-out | inhibition, % at 6.6 µM | 330,000 compounds, 1.8% hits; in the data active = inhibition mostly above about 38%, no sharp cut-off; inactive = mostly below about 40%
OXTR potentiate: potentiates the human oxytocin receptor response; P30559; CHO-OTR cells, Fluo-8 calcium fluorescence, potentiator mode; 0% = oxytocin EC15, 100% = EC100; activation, % at 3 µM; 320,000 compounds, 0.061% hits;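 active = activation above that plate's cutoff, the mean activation of tested compounds plus 3 SD, cut at about 6.6% in these data, passing the limit was not always enough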
Target sequence (P30559 whole entry, looked up): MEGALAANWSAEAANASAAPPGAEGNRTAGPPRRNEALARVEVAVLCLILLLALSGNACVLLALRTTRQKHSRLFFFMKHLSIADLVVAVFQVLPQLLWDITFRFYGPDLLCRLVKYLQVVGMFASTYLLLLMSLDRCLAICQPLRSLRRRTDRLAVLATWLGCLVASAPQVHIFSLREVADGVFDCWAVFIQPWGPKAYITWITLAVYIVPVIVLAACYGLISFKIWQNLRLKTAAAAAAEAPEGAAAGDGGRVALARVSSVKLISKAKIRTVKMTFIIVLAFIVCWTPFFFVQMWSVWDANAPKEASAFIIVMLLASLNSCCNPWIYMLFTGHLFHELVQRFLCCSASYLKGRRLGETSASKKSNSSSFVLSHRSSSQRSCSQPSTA
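Replication – single well per compound, singlicate · Assay system – CHO cell line stably expressing human OTR · Timing – 6 min pre-incubation, 100 s read · Measure – normalized max/min fluorescence ratio, % activation · Doses – 3.0 µM, one dose · Detection – Fluo-8 calcium dye fluorescence · Probe or stimulus – oxytocin near EC15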
CHO parental Ca: counter-screen for OX1R antagonists: effect in parental CHO cells; parental CHO-K1, ATP-induced calcium, Fluo-8 fluorescence; AID 463079; inhibition, % at 5.6 µM; 330,000 compounds, 0.63% hits;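 active = inhibition above that plate's mean sample inhibition plus 3 SD, cut at about 26% in these data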
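test system = CHO parental line | reagent = ATP stimulus | measured by = intracellular calcium via Fluo-8 no-wash fluorescent dye | control set = ATP and no-ATP DMSO wells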
OXTR ag: human OXTR agonism; P30559; CHO-OTR cells, Fluo-8 calcium fluorescence; normalized: DMSO 0%, oxytocin 100%; activation, % at 3 µM; 320,000 compounds, 0.32% hits;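 active = activation above the mean of all tested compounds plus 3 SD, cutoff set per screening run, cut at about 20% in these data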;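 also: peak over basal fluorescence ratio from a 100 s FLIPR kinetic read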
OXTR agonist cf: confirmation of human oxytocin receptor agonists | AID 434963 | CHO-OTR cells, Fluo-8 calcium fluorescence, agonist | shares compounds with OXTR ag | activation, % at 3 µM | 390 compounds, 20% hits;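 active = mean activation above about 20% derived from the earlier single-dose screen, limit read from the data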;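 also: peak over minimum fluorescence ratio per well during a 100 second FLIPR read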
V1R ag counter 3x: V1R agonism in triplicate, counter-screen for OXTR agonists. shares compounds with OXTR ag. CHO-V1R cells, Fluo-8 calcium fluorescence, agonist. activation, % at 3 µM. 390 compounds, 10% hits;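 active = mean activation over triplicate exceeds the hit threshold set in the earlier primary screen, cut at about 20% in these data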;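 also: peak over basal fluorescence ratio within a 100 second read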
Hits are given with their value; 0 = inactive; - = not tested or not shown. Only some compounds are listed: those with a hit (about 2.7% of all), similar ones and a draw of the others.

SMILES	OX1R antag-1	V1R ag counter	OX1R antag-2	OXTR potentiate	CHO parental Ca	OXTR ag	OXTR agonist cf	V1R ag counter 3x
O=C(Nc1cccc(F)c1)Nc1cccc(Cl)c1	0	0	0	0	0	19.9	0	0
CCSc1nsc(NC(=O)Nc2cccc(F)c2)n1	103.8	0	84.4	0	101.2	19.8	0	0
COc1cc(C(=O)NC(=S)NNC(=O)[C@H]2C[C@@H]2c2ccccc2)cc(OC)c1OC	0	0	0	0	0	27.6	0	0
CN(C)c1ccc(C(=O)c2ccc(O)cc2O)cc1	0	0	0	0	0	0	-	-
CCOc1cc(C(=S)N2CCCC2)ccc1OC	0	0	0	0	0	0	-	-
COc1ccc(C(=O)Cn2cc[n+](C)c2)cc1	0	0	0	0	0	0	-	-
CCN(Cc1ccccc1)S(=O)(=O)c1ccc(C(=O)N(CCCN(C)C)c2nc3c(C)c(C)ccc3s2)cc1	0	0	0	0	0	0	-	-
COc1ccccc1C(=O)NNC(=S)NC(=O)c1cc(OC)c(OC)c(OC)c1	0	0	0	0	0	21.1	0	0
COc1ccc(OC)c(/C=N/NC(=O)c2ccc3nc[nH]c3c2)c1	0	0	0	0	0	0	-	-
COC(=O)C1=C(C)OC(N)=C(C#N)C1c1ccccc1F (stereo unspecified)	0	0	0	0	0	0	-	-
COc1ccccc1NC(=O)c1ccccc1NS(=O)(=O)c1cccs1	0	0	0	0	0	0	-	-
O=P(OC1CCCCC1)(OC1CCCCC1)C(O)c1ccc(Cl)cc1Cl (stereo unspecified)	0	0	0	0	0	0	-	-
O=C(Nc1ccc([N+](=O)[O-])cc1Cl)c1cc(Cl)ccc1O	0	0	68	0	0	21	0	0
CCOc1ccc(CN(C)c2ccc(S(=O)(=O)N3CCN(C)CC3)cc2[N+](=O)[O-])cc1OC	0	0	0	0	0	22	0	0
Cc1cc(N2CCCCC2)nc(NCc2ccccc2)n1	0	0	0	0	0	25	0	0
CCOc1cc(N2CCOCC2)c(OCC)cc1NC(=O)COC(=O)c1ccc(Cl)nc1	0	0	0	0	0	0	-	-
O=C1/C(=C/c2ccccc2)N=C(N2CCOCC2)N1c1cccc(Cl)c1	0	0	0	0	0	25.7	0	0
O=C(O)c1ccc(N/N=C/c2ccc(-c3ccccc3Cl)o2)cc1	0	0	0	0	0	23.1	0	0
O=C(C[C@H]1C/C=C\CCC(=O)OC[C@H]2CCCN2C1=O)NCCO	0	0	0	0	0	0	-	-
C=CCn1c(SCC(=O)N(CCOC)c2c(N)n(CCCC)c(=O)[nH]c2=O)nnc1-c1ccc(Cl)cc1	0	0	0	0	0	0	-	-
CCOC(=O)c1csc(NC(=O)CSc2nnnn2-c2ccc3c(c2)OCCO3)n1	0	0	0	0	0	22.8	0	0
CC(C)NC(=O)N(C)C[C@H]1Oc2ccc(NC(=O)c3ccncc3)cc2C(=O)N([C@H](C)CO)C[C@@H]1C	0	0	0	0	0	0	-	-
CCC(C(=O)OCC(=O)N(CC)c1c(N)n(Cc2ccccc2)c(=O)[nH]c1=O)c1ccccc1 (stereo unspecified)	0	0	0	0	0	0	-	-
CC[n+]1c(/C=C/C=C/N(C(C)=O)c2ccccc2)sc2cc(OC)ccc21	0	0	0	0	0	29.1	69.0	90.5
Cc1ccc(Oc2ccc(NC(=O)C3=CC=CN4CCS(=O)(=O)N=C34)cc2)cc1	0	0	0	0	0	24	0	0
SMILES	OX1R antag-1	V1R ag counter	OX1R antag-2	OXTR potentiate	CHO parental Ca	OXTR ag	OXTR agonist cf	V1R ag counter 3x
Cc1ccnc(N/C=C(\C#N)c2nc(-c3cccc(Br)c3)cs2)c1	0	0	0	0	0	30.9	127.8	161.6
N#C/C(=C(/O)c1ccc(Cl)c([N+](=O)[O-])c1)c1nc2ccccc2[nH]1	0	0	0	0	0	25.8	0	0
CC1(c2ccc([N+](=O)[O-])cc2)NC(=O)N(CC(=O)Nc2cccnc2Cl)C1=O (stereo unspecified)	0	0	0	0	0	20.7	0	0
COc1ccccc1Oc1ccc2c(c1)C(=O)N(c1ccc(O)cc1)C2=O	0	0	0	0	0	25.6	0	0
O=[N+]([O-])c1ccc(O)c(-c2cc(C(F)(F)F)nc(-c3ccccc3)n2)c1	0	0	0	0	74	26	0	0
CN1CCN(S(=O)(=O)c2ccc(N(C)Cc3ccc(C(F)(F)F)cc3)c([N+](=O)[O-])c2)CC1	0	0	0	0	0	20	0	0
COc1ccc(CCNCC(O)Cn2c3ccccc3c3ccccc32)cc1OC (stereo unspecified)	0	0	0	0	0	23.4	23.7	0
NC1=NC(=O)C(CC(=O)Nc2ccc3c(c2)OCO3)S1 (stereo unspecified)	0	0	0	0	0	0	-	-
Cc1cc(C(=O)O)c2ccccc2n1	0	0	0	0	0	0	-	-
Cc1cc2nc(SCCOC(=O)Nc3cccc(Cl)c3)nc(C)c2cc1C	0	0	0	0	0	0	-	-
Cc1[nH]n(-c2ccc(Cl)cc2)c(=O)c1C=Nc1ccc(S(=O)(=O)N2CCOCC2)cc1	0	0	0	0	0	22	0	0
Cc1ccc2c(c1)C(=O)c1c(C(=O)O)cccc1-2	0	0	0	0	0	0	-	-
CC(Oc1ccc(F)cc1)C(=O)Nc1ccc(S(=O)(=O)NC2=NCCCCC2)cc1 (stereo unspecified)	0	0	0	0	0	24.9	27.9	0
O=C(Cc1cccs1)N=Nc1c(O)[nH]c2ccc(Br)cc12	0	0	0	0	0	0	-	-
COc1ccc(C(CCN2CCCCC2)c2c(OC)cc(OC)c3c(-c4ccccc4)cc(=O)oc23)cc1 (stereo unspecified)	0	0	0	0	0	21.2	0	0
C=C(C)Cn1cnc2c(oc3nc4c(cc32)CCCC4)c1=O	0	0	0	0	0	0	-	-
CCc1ccc(Nc2n[n+](-c3ccccc3)c(-c3ccc(N(CC)CC)cc3)s2)cc1	0	0	0	0	45.1	40.1	71.2	101.1
O=C(OCC#CCSc1nnc(-c2ccccc2)o1)c1cccs1	0	0	0	0	0	0	-	-
CCOc1ccc(NS(=O)(=O)c2ccc(NC(=S)NC(=O)C(C)C)cc2)cc1	0	0	0	0	0	0	-	-
O=C1CCC([N+](=O)[O-])C(c2ccc(C(F)(F)F)cc2)N1 (stereo unspecified)	0	0	0	0	0	0	-	-
CCCN(Cc1nnc(-c2cccs2)o1)C(=O)c1cccc(S(=O)(=O)N2CCOCC2)c1	0	0	0	0	0	0	-	-
